According to ChEMBL document CHEMBL1139252, “Inhibition of purple acid phosphatase with alpha-alkoxynaphthylmethylphosphonic acids” (Bioorg Med Chem Lett, 2009):
pIC50: −log10 of the molar value.

Experiments:
[1] = target: T1, Fe(3+)-Zn(2+) purple acid phosphatase (Phaseolus vulgaris, UniProt P80366); assay: Inhibition of red kidney bean PAP at pH 6.2
T1 sequence (P80366 whole entry): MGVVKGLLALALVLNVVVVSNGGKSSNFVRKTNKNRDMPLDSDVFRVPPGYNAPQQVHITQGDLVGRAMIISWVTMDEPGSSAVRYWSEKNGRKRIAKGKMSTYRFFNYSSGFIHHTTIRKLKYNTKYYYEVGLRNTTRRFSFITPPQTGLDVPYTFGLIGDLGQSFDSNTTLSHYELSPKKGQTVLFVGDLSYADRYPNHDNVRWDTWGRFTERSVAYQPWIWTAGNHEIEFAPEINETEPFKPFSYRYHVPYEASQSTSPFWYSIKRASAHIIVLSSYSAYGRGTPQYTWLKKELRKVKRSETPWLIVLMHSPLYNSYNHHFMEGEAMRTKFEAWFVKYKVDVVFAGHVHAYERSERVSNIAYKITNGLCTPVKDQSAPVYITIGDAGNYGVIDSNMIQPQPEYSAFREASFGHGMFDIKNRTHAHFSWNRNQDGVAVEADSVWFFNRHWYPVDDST
Method in brief: (§1)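 Each enzyme was run at its own pH optimum: red kidney bean PAP at pH 6.2 and pig PAP at pH 4.9. IC50 values were determined experimentally. Separate inhibition constants were derived for binding to the free enzyme and to the enzyme–substrate complex.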

[2] = Inhibition of human PAP
[3] = Inhibition of pig PAP at pH 4.9; set-up: species or system Sus scrofa; method in brief: as §1

SMILES: O=P(O)(O)C(O)c1cccc2ccccc12 (stereo not given)
- pIC50 [1]: 2.30

SMILES: O=C(c1ccccc1)C(C(=O)c1ccccc1)(c1cccc2ccccc12)P(=O)(O)O
- pIC50 [2]: 5.85

SMILES: O=P(O)(O)Cc1cccc2ccccc12
- pIC50 [1]: < 2.15
- pIC50 [2]: 4.52

SMILES: CCCCCCCCOC(c1cccc2ccccc12)P(=O)(O)O (racemic)
- pIC50 [1]: 4.00
- pIC50 [3]: 4.52

SMILES: CCCCCCCCCCOC(c1cccc2ccccc12)P(=O)(O)O (racemic)
- pIC50 [1]: 5.10
- pIC50 [3]: 4.70

SMILES: CCCCCCOC(c1cccc2ccccc12)P(=O)(O)O (racemic)
- pIC50 [1]: 3.00
- pIC50 [3]: 3.37
